Assay results as given in ChEMBL document CHEMBL1142716, “2-Hydroxy-4,6-diamino-[1,3,5]triazines: a novel class of VEGF-R2 (KDR) tyrosine kinase inhibitors” (J Med Chem, 2005).

How the values were obtained:
[1] = biological target: T1, Vascular endothelial growth factor receptor 2 (Homo sapiens, UniProt P35968); experiment: In vitro inhibition of Vascular endothelial growth factor receptor 2 at 10 uM ATP
[2] = biological target: T1, Vascular endothelial growth factor receptor 2; experiment: Inhibition of KDR-induced MAP kinase autophosphorylation assay in HUVEC cells; type: functional, cell-based
Method in brief: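 Low-passage HUVECs (passage 3-12) were grown to confluence, serum-starved, treated with compound or DMSO, then stimulated with VEGF. Cells were lysed, run on SDS-PAGE and immunoblotted quantitatively with a phospho-p42/44 MAP kinase (pERK1/2) antibody. Inhibition is expressed as a percent of VEGF-stimulated phosphorylation in DMSO controls. IC50 values are the mean of three independent experiments.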

[3] = biological target: Fibroblast growth factor receptor 1 (Mus musculus, UniProt P16092); experiment: Inhibition of mouse Fibroblast growth factor receptor 1 expressed in NIH 3T3 fibroblasts
Chain of Fibroblast growth factor receptor 1 (P16092 whole entry): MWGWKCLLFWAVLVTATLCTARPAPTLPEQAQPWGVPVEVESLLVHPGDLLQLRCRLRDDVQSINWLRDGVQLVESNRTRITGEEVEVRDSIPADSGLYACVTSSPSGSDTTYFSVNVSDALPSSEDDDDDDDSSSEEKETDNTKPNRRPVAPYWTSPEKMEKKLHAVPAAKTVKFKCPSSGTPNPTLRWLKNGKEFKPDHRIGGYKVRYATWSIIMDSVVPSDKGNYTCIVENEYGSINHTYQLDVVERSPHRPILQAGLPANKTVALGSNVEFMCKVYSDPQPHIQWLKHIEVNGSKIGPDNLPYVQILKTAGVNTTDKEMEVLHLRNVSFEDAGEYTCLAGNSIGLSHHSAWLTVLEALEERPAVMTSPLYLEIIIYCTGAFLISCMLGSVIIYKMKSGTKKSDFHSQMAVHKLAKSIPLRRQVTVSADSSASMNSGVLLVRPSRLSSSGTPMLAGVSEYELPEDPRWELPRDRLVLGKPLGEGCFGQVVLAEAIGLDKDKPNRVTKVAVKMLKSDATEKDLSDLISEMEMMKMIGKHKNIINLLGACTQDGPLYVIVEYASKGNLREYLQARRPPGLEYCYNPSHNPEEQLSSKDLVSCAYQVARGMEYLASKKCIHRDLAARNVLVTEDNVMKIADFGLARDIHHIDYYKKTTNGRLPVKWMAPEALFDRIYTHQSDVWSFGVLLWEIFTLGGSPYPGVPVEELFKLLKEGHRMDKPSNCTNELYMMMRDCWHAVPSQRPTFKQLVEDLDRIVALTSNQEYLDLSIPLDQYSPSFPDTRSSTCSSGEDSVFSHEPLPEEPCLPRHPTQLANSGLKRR
Method in brief: (§1)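 Cell-based counterscreen for growth-factor-induced p42/44 MAP kinase phosphorylation through EGFR, insulin receptor or FGFR-1. Cells were grown, treated and fixed in 96-well plates, and phosphorylation was read by phospho-specific ELISA.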

[4] = Inhibition of fibroblast growth factor receptor 1
Insulin receptor [5] = biological target: T2, Insulin receptor (Homo sapiens, UniProt P06213); experiment: Inhibition of beta IRK tyrosine kinase
T2 sequence (P06213 28-758 limits assumed): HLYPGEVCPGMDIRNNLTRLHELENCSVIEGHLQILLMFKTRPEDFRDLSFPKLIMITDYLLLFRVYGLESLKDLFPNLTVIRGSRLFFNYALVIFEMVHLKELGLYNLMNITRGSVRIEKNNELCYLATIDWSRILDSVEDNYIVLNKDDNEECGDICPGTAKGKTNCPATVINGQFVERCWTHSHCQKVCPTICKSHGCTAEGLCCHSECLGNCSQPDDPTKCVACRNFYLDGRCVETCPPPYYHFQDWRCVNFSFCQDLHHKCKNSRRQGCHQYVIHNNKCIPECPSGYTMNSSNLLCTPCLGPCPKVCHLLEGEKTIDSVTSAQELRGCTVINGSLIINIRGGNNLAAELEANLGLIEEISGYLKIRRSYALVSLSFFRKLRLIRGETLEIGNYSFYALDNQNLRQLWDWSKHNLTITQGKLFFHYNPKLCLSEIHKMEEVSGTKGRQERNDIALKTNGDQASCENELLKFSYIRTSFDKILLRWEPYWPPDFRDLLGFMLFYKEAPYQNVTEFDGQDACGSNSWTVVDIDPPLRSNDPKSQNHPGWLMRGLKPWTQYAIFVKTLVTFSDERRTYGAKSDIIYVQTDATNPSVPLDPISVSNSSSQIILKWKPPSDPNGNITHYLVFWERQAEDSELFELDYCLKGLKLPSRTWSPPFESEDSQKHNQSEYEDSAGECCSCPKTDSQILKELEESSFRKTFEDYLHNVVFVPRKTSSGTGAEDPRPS
T2 sequence (P06213 763-1382 limits assumed): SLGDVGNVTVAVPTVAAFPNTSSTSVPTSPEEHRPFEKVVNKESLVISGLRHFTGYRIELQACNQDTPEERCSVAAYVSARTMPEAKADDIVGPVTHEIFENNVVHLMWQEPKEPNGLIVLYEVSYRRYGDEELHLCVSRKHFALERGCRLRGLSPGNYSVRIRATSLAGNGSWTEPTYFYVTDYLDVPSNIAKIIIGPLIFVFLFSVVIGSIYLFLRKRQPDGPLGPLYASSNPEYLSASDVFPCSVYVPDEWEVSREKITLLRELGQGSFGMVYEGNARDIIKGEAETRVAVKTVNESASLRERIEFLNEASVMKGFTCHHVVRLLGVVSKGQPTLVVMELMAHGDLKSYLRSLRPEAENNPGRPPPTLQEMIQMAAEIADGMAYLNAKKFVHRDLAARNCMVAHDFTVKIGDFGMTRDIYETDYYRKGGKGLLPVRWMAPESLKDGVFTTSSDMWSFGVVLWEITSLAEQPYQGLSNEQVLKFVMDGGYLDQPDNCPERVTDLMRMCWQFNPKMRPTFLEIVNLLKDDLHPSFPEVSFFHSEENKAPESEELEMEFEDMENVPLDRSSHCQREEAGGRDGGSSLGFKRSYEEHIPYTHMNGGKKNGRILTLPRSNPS

[6] = biological target: Platelet-derived growth factor receptor (Homo sapiens, UniProt P09619+P16234); experiment: Inhibition of PDGF-R2 tyrosine kinase; type: protein-complex assay
Angiopoietin-1 receptor = Angiopoietin-1 receptor (Homo sapiens, UniProt Q02763); experiment: Inhibition of tyrosine protein kinase receptor TIE-2
Chain of Angiopoietin-1 receptor (Q02763 whole entry): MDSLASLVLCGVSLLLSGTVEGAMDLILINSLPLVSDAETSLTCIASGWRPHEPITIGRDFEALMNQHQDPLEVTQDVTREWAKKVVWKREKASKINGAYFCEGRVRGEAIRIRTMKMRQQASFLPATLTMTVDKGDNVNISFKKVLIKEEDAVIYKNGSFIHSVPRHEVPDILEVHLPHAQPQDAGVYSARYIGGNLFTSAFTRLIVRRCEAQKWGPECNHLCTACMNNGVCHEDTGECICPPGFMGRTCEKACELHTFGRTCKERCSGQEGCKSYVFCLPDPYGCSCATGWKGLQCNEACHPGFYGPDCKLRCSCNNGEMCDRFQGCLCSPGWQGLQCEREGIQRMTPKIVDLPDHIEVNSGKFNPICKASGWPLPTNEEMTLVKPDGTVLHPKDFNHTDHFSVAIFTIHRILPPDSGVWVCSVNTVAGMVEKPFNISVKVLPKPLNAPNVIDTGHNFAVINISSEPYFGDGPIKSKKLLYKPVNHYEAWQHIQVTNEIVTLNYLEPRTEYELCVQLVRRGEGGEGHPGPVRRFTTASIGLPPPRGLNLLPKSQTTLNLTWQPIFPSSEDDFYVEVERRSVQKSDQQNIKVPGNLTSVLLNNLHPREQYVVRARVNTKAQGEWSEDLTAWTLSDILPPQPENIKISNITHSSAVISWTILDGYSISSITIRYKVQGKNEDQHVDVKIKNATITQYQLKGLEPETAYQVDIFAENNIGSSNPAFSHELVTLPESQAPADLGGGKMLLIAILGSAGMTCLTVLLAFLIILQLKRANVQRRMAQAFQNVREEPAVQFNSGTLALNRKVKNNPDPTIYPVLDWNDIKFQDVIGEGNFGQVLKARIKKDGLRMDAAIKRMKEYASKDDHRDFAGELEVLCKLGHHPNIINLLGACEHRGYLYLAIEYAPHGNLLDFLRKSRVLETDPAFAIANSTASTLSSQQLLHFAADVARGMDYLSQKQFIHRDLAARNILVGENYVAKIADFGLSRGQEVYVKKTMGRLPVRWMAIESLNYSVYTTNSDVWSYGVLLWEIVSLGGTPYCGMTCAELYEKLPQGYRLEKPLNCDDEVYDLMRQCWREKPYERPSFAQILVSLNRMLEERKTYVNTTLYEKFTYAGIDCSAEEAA

[7] = Inhibition of c-Src tyrosine kinase
[8] = biological target: Macrophage colony-stimulating factor 1 receptor (Homo sapiens, UniProt P07333); experiment: Inhibition of c-fms tyrosine kinase
[9] = biological target: T3, Epidermal growth factor receptor (Homo sapiens, UniProt P00533); experiment: Inhibition of human Epidermal growth factor receptor expressed in A431
T3 sequence (P00533 whole entry): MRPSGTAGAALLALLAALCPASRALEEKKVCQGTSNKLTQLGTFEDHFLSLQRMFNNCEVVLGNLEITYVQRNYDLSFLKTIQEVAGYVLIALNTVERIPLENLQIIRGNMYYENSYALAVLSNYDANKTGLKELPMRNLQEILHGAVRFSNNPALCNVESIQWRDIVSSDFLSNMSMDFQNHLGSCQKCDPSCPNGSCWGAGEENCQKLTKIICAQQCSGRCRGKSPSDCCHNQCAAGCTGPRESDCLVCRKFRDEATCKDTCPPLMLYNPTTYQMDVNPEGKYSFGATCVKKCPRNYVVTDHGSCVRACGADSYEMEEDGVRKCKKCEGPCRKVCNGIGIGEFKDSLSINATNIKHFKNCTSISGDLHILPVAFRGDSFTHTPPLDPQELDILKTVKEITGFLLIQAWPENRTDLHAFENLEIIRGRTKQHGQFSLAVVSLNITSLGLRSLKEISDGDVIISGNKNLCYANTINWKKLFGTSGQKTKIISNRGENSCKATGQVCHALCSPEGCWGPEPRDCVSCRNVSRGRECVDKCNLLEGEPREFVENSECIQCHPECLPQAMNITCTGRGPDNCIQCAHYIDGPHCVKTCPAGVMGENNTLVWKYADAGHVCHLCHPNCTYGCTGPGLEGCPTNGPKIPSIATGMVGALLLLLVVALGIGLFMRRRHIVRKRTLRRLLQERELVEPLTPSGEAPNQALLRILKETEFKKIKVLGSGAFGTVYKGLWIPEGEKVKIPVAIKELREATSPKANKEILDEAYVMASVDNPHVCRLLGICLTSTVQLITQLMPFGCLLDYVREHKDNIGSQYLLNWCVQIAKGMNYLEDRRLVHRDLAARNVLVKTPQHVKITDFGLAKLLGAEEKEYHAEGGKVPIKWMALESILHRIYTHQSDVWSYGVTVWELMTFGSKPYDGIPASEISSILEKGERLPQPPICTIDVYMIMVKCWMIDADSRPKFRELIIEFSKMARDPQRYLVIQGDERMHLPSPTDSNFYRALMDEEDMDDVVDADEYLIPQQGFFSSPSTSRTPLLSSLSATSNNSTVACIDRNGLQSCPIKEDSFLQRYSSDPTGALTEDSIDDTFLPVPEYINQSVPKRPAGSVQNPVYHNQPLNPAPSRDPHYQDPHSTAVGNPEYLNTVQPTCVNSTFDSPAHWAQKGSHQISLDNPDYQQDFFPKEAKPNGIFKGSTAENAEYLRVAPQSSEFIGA
Method in brief: (§2)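 Cell-based counterscreen. Cells were grown, treated with compound and fixed in wells. EGF-R-induced phosphorylation of MAP kinase was then read directly by a phosphorylation-specific ELISA.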

Insulin receptor [10] = biological target: T2, Insulin receptor; experiment: Inhibition of human Insulin receptor expressed in CHO cells; type: cell-based; method in brief: as §1
HUVEC = experiment: Inhibitory concentration against HUVEC cells; type: functional, cell-based; settings: Homo sapiens
[11] = biological target: T3, Epidermal growth factor receptor; experiment: Inhibition of human epidermal growth factor receptor; method in brief: as §2
Rattus norvegicus [12] = organism: Rattus norvegicus; experiment: Total tube length (arbitrary units) of aortic rings was measured by aortic ring assay in rat at 30 uM concentration of the compound; type: functional, Aorta
Method in brief: (§3)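 Rings cut from rat aorta were embedded in collagen gels containing 5 ng/mL VEGF and cultured for 7 days with test compound. The total length of capillary-like sprouts growing out from each ring was measured in arbitrary units and reported with SEM.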

Rattus norvegicus [13] = organism: Rattus norvegicus; experiment: Total tube length (arbitrary units) of aortic rings was measured by aortic ring assay in rat at 0.3 uM concentration of the compound; type: functional, Aorta; method in brief: as §3
Rattus norvegicus [14] = organism: Rattus norvegicus; experiment: Total tube length (arbitrary units) of aortic rings was measured by aortic ring assay in rat at 3 uM concentration of the compound; type: functional, Aorta; method in brief: as §3
[15] = Inhibition of Fibroblast growth factor receptor 1

Compound	IC50 [1]	IC50 [2]	IC50 [3]	IC50 [4]	IC50 (Insulin receptor [5])	IC50 [6]	IC50 (Angiopoietin-1 receptor)	IC50 [7]	IC50 [8]	IC50 [9]	IC50 (Insulin receptor [10])	IC50 (HUVEC)	IC50 [11]	Activity (Rattus norvegicus [12])	Activity (Rattus norvegicus [13])	Activity (Rattus norvegicus [14])	IC50 [15]
CC(C)(Nc1nc(O)nc(Nc2ccc3[nH]cnc3c2)n1)c1ccccc1	240 nM	> 20000 nM															
COc1nc(Nc2ccc3ncsc3c2)nc(NC(C)(C)c2ccccc2)n1	6100 nM	> 30000 nM															
CC(C)(Nc1nc(O)nc(Nc2ccc3ncsc3c2)n1)c1ccccc1	35 nM	400 nM	> 10000 nM	> 12500 nM	550 nM	8000 nM	1000 nM	4300 nM	> 12500 nM	> 10000 nM	> 10000 nM						
CC(C)N(Cc1ccccc1)c1nc(O)nc(Nc2ccc3ncsc3c2)n1	18 nM	280 nM	> 10000 nM	> 12500 nM	11000 nM	> 12500 nM	180 nM	> 12500 nM	> 12500 nM		> 10000 nM	280 nM	> 10000 nM	36.3	1503	348	
CC(C)(Nc1nc(NO)nc(Nc2ccc3ncsc3c2)n1)c1ccccc1	40 nM	840 nM	> 10000 nM	1800 nM	420 nM	3900 nM	700 nM	1800 nM	14000 nM	> 10000 nM	> 10000 nM						
Oc1nc(NCc2ccccc2)nc(Nc2ccc3ncsc3c2)n1	2000 nM	> 30000 nM															
CN(Cc1ccccc1)c1nc(O)nc(Nc2ccc3ncsc3c2)n1	320 nM	2400 nM															
CCN(Cc1ccccc1)c1nc(O)nc(Nc2ccc3ncsc3c2)n1	49 nM	600 nM	> 10000 nM		4000 nM	2500 nM	400 nM	3100 nM	4300 nM	> 10000 nM	> 10000 nM						> 12500 nM
CC(C)(Nc1nc(Cl)nc(Nc2ccc3ncsc3c2)n1)c1ccccc1	5500 nM	1080 nM															
